Results: ChEMBL document CHEMBL3352584, “Novel DNA gyrase inhibiting spiropyrimidinetriones with a benzisoxazole scaffold: SAR and in vivo characterization” (J Med Chem, 2014)
Values after ≈ are worked out from the molar mass of the structure shown.

Key:
[1] = Solubility of the compound; type: physicochemical
[2] = Fraction unbound in human plasma at 10 uM after 16 hrs by LC-MS/MS analysis; type: ADME, cell-free
Method in brief: (§1)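 Compound at 10 μM in human, rat or mouse plasma, equilibrium dialysis against buffer at 37 °C for 16 h. Buffer and plasma concentrations measured by LC-MS/MS, and the free fraction taken from their ratio.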

[3] = test system: Haemophilus influenzae; test: Antimicrobial activity against Haemophilus influenzae by broth microdilution method; type: functional
Method in brief: (§2)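 Broth microdilution following CLSI guidelines. Values under 12.5 μM are averages of three or more replicates.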

[4] = test system: Escherichia coli; test: Antimicrobial activity against tolC-deficient Escherichia coli by broth microdilution method; type: functional; method in brief: as §2
[5] = test system: Streptococcus pneumoniae; test: Antimicrobial activity against Streptococcus pneumoniae by broth microdilution method; type: functional; method in brief: as §2
[6] = test system: Staphylococcus aureus; test: Antimicrobial activity against methicillin-resistant and quinolone-resistant Staphylococcus aureus by broth microdilution method; type: functional; method in brief: as §2
[7] = molecular target: DNA gyrase (Escherichia coli, UniProt P0AES4+P0AES6); test: Inhibition of Escherichia coli DNA gyrase using fluorescence-tagged DNA by fluorescenct polarization assay; type: protein-complex assay
Method in brief: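 E. coli DNA gyrase supercoiling assay. The read-out was differential binding of a fluorescence-tagged DNA to relaxed versus supercoiled DNA, giving IC50.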

[8] = test system: Staphylococcus aureus; test: Antimicrobial activity against methicillin-sensitive Staphylococcus aureus by broth microdilution method in presence of 50% human serum; type: functional
Method in brief: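 CLSI broth microdilution against methicillin-sensitive S. aureus, run with 50% human serum added to the medium to reflect plasma protein binding. Values under 12.5 μM are averages of three or more replicates.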

[9] = test system: Escherichia coli; test: Antimicrobial activity against Escherichia coli by broth microdilution method; type: functional; method in brief: as §2
[10] = test system: Staphylococcus aureus; test: Antimicrobial activity against methicillin-sensitive Staphylococcus aureus by broth microdilution method; type: functional; method in brief: as §2
[11] = test system: Streptococcus pyogenes; test: Antimicrobial activity against Streptococcus pyogenes by broth microdilution method; type: functional; method in brief: as §2
[12] = test system: Staphylococcus aureus; test: Antimicrobial activity against Staphylococcus aureus 2792 harboring wild-type GyrA and GyrB R144A mutant by broth microdilution method; type: functional
[13] = test system: Staphylococcus aureus; test: Antimicrobial activity against wild-type Staphylococcus aureus 516 by broth microdilution method; type: functional; method in brief: as §2
[14] = test system: Staphylococcus aureus; test: Antimicrobial activity against Staphylococcus aureus 2375 harboring GyrA S84L mutant, GyrB R144A mutant and ParC S80Y/E84G/V693M mutant and ParE N141S mutant by broth microdilution method; type: functional
[15] = Clearance in mouse at 3 mg/kg, iv or at 10 mg/kg, po by LC-MS/MS method; type: ADME, organism-based; details: in vivo
Method in brief: (§3)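 Male mice (CD-1) or male Wistar Hannover rats, three per experiment, given a 15 min iv infusion at 3 mg/kg or oral dosing at 10 mg/kg. Vehicle was DMA:TEG:saline 40/40/20 for mice and meglumine/cyclodextrin for rats. Serial jugular blood was taken over 0–24 h, plasma analysed by LC-MS/MS, and a noncompartmental analysis used. Mean values are given.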

[16] = Fraction unbound in mouse plasma at 10 uM after 16 hrs by LC-MS/MS analysis; type: ADME, cell-free; method in brief: as §1
[17] = Bioavailability in rat at 3 mg/kg, iv or at 10 mg/kg, po by LC-MS/MS method; type: ADME, organism-based; details: in vivo; method in brief: as §3
[18] = Bioavailability in mouse at 3 mg/kg, iv or at 10 mg/kg, po by LC-MS/MS method; type: ADME, organism-based; details: in vivo; method in brief: as §3
[19] = Clearance in rat at 3 mg/kg, iv or at 10 mg/kg, po by LC-MS/MS method; type: ADME, organism-based; details: in vivo; method in brief: as §3
[20] = Fraction unbound in rat plasma at 10 uM after 16 hrs by LC-MS/MS analysis; type: ADME, cell-free; method in brief: as §1

Row | Structure (SMILES) | solubility [1] | fraction unbound at 16 h, 10 µM [2] | MIC [3] | MIC [4] | MIC [5] | MIC [6] | IC50 [7] | MIC [8] | MIC [9] | MIC [10] | MIC [11] | MIC [12] | MIC [13] | MIC [14] | clearance [15] | fraction unbound at 16 h, 10 µM [16] | bioavailability [17] | bioavailability [18] | clearance [19] | fraction unbound at 16 h, 10 µM [20]
1 | C[C@@H]1CN2c3c(cc4c(Cl)noc4c3F)CC3(C(=O)NC(=O)NC3=O)[C@H]2[C@H](C)O1 | > 1000 µM | < 0.01 | 25 µM (≈ 10.6 µg/mL) | 6.2 µM (≈ 2.62 µg/mL) | 12 µM (≈ 5.07 µg/mL) | 0.78 µM (≈ 0.33 µg/mL) | 0.21 µM | 12 µM | 25 µM (≈ 10.6 µg/mL) | 0.39 µM (≈ 0.165 µg/mL) | 6.2 µM (≈ 2.62 µg/mL) | – | – | – | – | – | – | – | – | –
2 | C[C@H]1COc2c(N3CCN(C)CC3)c(F)cc3c(=O)c(C(=O)O)cn1c23.C[C@H]1COc2c(N3CCN(C)CC3)c(F)cc3c(=O)c(C(=O)O)cn1c23.O [LEVOFLOXACIN] | – | – | – | – | – | – | – | – | – | – | – | 0.25 mg/L | 0.13 mg/L | > 16 mg/L | – | – | – | – | – | –
3 | C[C@@H]1CN2c3c(cc4c(C(F)(F)F)noc4c3F)CC3(C(=O)NC(=O)NC3=O)[C@H]2[C@H](C)O1 | 53 µM (≈ 24.2 µg/mL) | < 0.01 | 1.6 µM (≈ 0.73 µg/mL) | ≤ 0.2 µM | 12 µM (≈ 5.48 µg/mL) | 1.6 µM (≈ 0.73 µg/mL) | 0.61 µM | 100 µM | 25 µM (≈ 11.4 µg/mL) | 0.78 µM (≈ 0.356 µg/mL) | 3.1 µM (≈ 1.41 µg/mL) | – | – | – | 2.76 L/h/kg | 0.078 | 60% | 63% | 0.138 L/h/kg | 0.078
4 | Cc1noc2c(F)c3c(cc12)CC1(C(=O)NC(=O)NC1=O)C1C(C)OC(C)CN31 (racemic) | > 1000 µM | 0.063 | 2.5 µM (≈ 1.01 µg/mL) | 0.3 µM (≈ 0.121 µg/mL) | 21 µM (≈ 8.45 µg/mL) | 2.5 µM (≈ 1.01 µg/mL) | 0.38 µM | – | 100 µM (≈ 40.2 µg/mL) | 2.8 µM (≈ 1.13 µg/mL) | – | – | – | – | – | – | – | – | – | –
5 | CC(=O)NC[C@H]1CN(c2ccc(N3CCOCC3)c(F)c2)C(=O)O1 [LINEZOLID] | – | 0.71 | 23 µM (≈ 7.76 µg/mL) | 20 µM (≈ 6.75 µg/mL) | 3.1 µM (≈ 1.05 µg/mL) | 6.2 µM (≈ 2.09 µg/mL) | > 32 µM | 12 µM | > 200 µM | 6.2 µM (≈ 2.09 µg/mL) | 3.1 µM (≈ 1.05 µg/mL) | – | – | – | – | – | – | – | – | –
6 | CC1CN2c3c(cc4c(C5CC5)noc4c3F)CC3(C(=O)NC(=O)NC3=O)C2C(C)O1 (racemic) | 29 µM (≈ 12.4 µg/mL) | 0.052 | 3.1 µM (≈ 1.33 µg/mL) | ≤ 0.2 µM | 25 µM (≈ 10.7 µg/mL) | 12 µM (≈ 5.14 µg/mL) | 0.34 µM | – | 100 µM (≈ 42.8 µg/mL) | 1.6 µM (≈ 0.685 µg/mL) | 6.2 µM (≈ 2.66 µg/mL) | – | – | – | – | – | – | – | – | –
7 | Cc1noc2c(F)c3c(cc12)CC1(C(=O)NC(=O)NC1=O)[C@@H]1[C@@H](C)O[C@H](C)CN31 | 190 µM (≈ 76.5 µg/mL) | 0.082 | 25 µM (≈ 10.1 µg/mL) | 1.6 µM (≈ 0.644 µg/mL) | 100 µM (≈ 40.2 µg/mL) | 50 µM (≈ 20.1 µg/mL) | 13 µM | – | > 200 µM | 25 µM (≈ 10.1 µg/mL) | 200 µM (≈ 80.5 µg/mL) | – | – | – | – | – | – | – | – | –
8 | Cc1noc2c(F)c3c(cc12)CC1(C(=O)NC(=O)NC1=O)C1C(C)CC(C)CN31 (racemic) | < 1 µM | < 0.01 | > 200 µM | 6.2 µM (≈ 2.48 µg/mL) | 100 µM (≈ 40 µg/mL) | 25 µM (≈ 10 µg/mL) | 0.34 µM | 50 µM | 50 µM (≈ 20 µg/mL) | 25 µM (≈ 10 µg/mL) | 200 µM (≈ 80.1 µg/mL) | – | – | – | – | – | – | – | – | –
9 | COc1noc2c(F)c3c(cc12)CC1(C(=O)NC(=O)NC1=O)[C@H]1[C@H](C)O[C@H](C)CN31 | 510 µM (≈ 213 µg/mL) | 0.09 | 3.1 µM (≈ 1.3 µg/mL) | ≤ 0.2 µM | 25 µM (≈ 10.5 µg/mL) | 3.1 µM (≈ 1.3 µg/mL) | 0.97 µM | – | 200 µM (≈ 83.7 µg/mL) | 3.1 µM (≈ 1.3 µg/mL) | 6.2 µM (≈ 2.59 µg/mL) | – | – | – | – | – | – | – | – | –
